From PubChem BioAssay
Hits are enriched below; roughly 2.1% of the tested compounds scored in any of these assays.
Autophagy HCS – autophagy modulators in MEF cells, primary screen, imaging, high-content, MEF GFP-LC3; MEF GFP-LC3 puncta imaging; test concentration mostly 10 µM; calls only at 10 µM (by protocol); hit rate 0.98% among 190,000; AID 463193, 2010;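 active = percentage of spot-positive cells more than 3 SD above its plate mean, without a fluorescence outlier flag or 80% toxicity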
MT stabilize HCS – microtubule stabilizers in HeLa cells, primary screen, imaging, high-content imaging. HeLa tubulin immunostaining HCS, 24 h; share of cells brighter than vehicle mean+2SD. % tubulin-high responders, % at 10 µM. hit rate 0.83% among 200,000. AID 2205, 2009;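 active = plate Z-score above 3 for both tubulin-high and condensed-nucleus cell shares, with cell loss under 80%, at 10 µM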;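 also: anti alpha tubulin signal scored within the nucleus-defined area of each cell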
Dynein cargo inh – inhibitors of GR-EGFP nuclear translocation, primary screen, dynein cargo transport inhibitor project, imaging, high-content, 3617.4 mouse cells; AID 1381, 2008; test concentration mostly 20 µM; stimulated with dexamethasone, 1 µM; active compounds read low; hit rate 0.47% among 220,000; z-score, hits read low;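 active = plate z-score of nuclear minus cytoplasmic receptor signal below a set negative limit, without overly bright fluorescence or cell loss, cut at about -3.5 in these data, passing the limit was not always enough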;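 also: z-score of nuclear minus cytoplasmic ring GR-EGFP intensity difference per well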
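Also added – dexamethasone, 1.0 µM final · Buffer or medium – tet-free, stripped-serum medium · Schedule – induction 48 h, compound 1 h, agonist 30 min · Detection – formaldehyde fixation, Hoechst nuclear stain, 10x automated fluorescence imaging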
Hsp70 act – Hsp70 transcriptional activators, primary screen, cell-based, HeLa, Hsp70 promoter luciferase, luminescence, 10 µM; HeLa Hsp70 promoter luciferase reporter; scaled: vehicle 0, proteasome-inhibitor control 100%; activation, % at 10 µM; hit rate 0.04% among 200,000;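 active = activation above the mean across all tested compounds plus 3 SD, cutoff set per campaign, cut at about 5.5% in these data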
bCat nuc transl – modulators of beta-catenin nuclear translocation, primary screen, imaging, HeLa cells, immunofluorescence, high-content. nuclear translocation activity, % at 5 µM. hit rate 0.3% among 190,000. AID 1665, 2009;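 active = nuclear translocation activity above 50% at 5 µM, with a well cell count of 50 or more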;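 also: per-cell ratio of nuclear to cytoplasmic median beta-catenin stain intensity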
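Technique: fluorescence imaging of beta-catenin antibody stain plus DAPI / Material: human HeLa cell line / Incubation: compound treatment 24 h, 37°C, 5% CO2 / Read-out basis: % activation of per-cell nuclear versus cytoplasmic median beta-catenin signal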
Hsp70 act DR – Hsp70 transcriptional activators, dose response, cell-based, HeLa, Hsp70 promoter luciferase, luminescence, triplicate; shares compounds with Hsp70 act; HeLa hsp70.1pr-luc reporter; calls only at 99 µM; hit rate 10% among 70;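 active = over 50% activation at some tested dose; inactive = under 50% activation at every tested dose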
Dynein confirm – dynein cargo transport inhibitors, GR-EGFP translocation, confirmation, imaging, high-content imaging, GR-EGFP cells | shares compounds with Dynein cargo inh | 3617.4 GR-EGFP nuclear translocation imaging, dexamethasone-induced | calls only at 20 µM | hit rate 69% among 1,000;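 active = inhibition of receptor movement into the nucleus at or above a set limit in both runs, with normal cell brightness and cell count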;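 also: dexamethasone at 1 µM final in well for 30 min; nuclear minus cytoplasmic GR-EGFP mean intensity difference in channel 2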
Each line names hits and unclear results; the compound was inactive in the other large screens (follow-up assays come after a bar, where shown).

CN(Cc1ccco1)C(=O)Cn1nc(-c2ccc(Cl)cc2)ccc1=O	Hsp70 act 9.3 | Hsp70 act DR inactive
O=C(Nc1ccc(N2CCN(C(=O)c3ccccc3)CC2)cc1)c1ccc([N+](=O)[O-])o1	MT stabilize HCS 15, Hsp70 act 32 | Hsp70 act DR inactive
O=C(OCn1ncc(Cl)c(Cl)c1=O)c1ccc(F)cc1	Hsp70 act 13 (no result: bCat nuc transl) | Hsp70 act DR inactive
O=C(NCc1ccccc1Cl)C1CCCN(S(=O)(=O)c2cnc[nH]2)C1 (stereo not drawn)	none (no result: bCat nuc transl)
O=C(OCn1ncc(Cl)c(Cl)c1=O)c1ccccc1Cl	Hsp70 act 7.4 (no result: bCat nuc transl) | Hsp70 act DR active
Cc1cc(Cl)n2c(nc3ccccc32)c1C#N	Dynein cargo inh -5.2, Hsp70 act 9.7, bCat nuc transl 106 | Hsp70 act DR inactive | Dynein confirm active
CN(c1ccccc1C(=O)O)S(C)(=O)=O	none
COc1ccccc1C1Nc2cccc3cccc(c23)N1	Dynein cargo inh -4.7, Hsp70 act 24 | Hsp70 act DR inactive | Dynein confirm inactive
CC(C)C(=O)N1CCN(c2ccc(NC(=O)c3ccc([N+](=O)[O-])o3)cc2Cl)CC1	MT stabilize HCS 53, Dynein cargo inh -4.2, Hsp70 act 74 | Hsp70 act DR inactive | Dynein confirm active
COCC(=O)Nc1cccc(Br)c1	Hsp70 act 6.3 (no result: bCat nuc transl) | Hsp70 act DR inactive
Cc1ccccc1Nc1cc(=O)oc2ccccc12	none
Cn1c(CCN2CCOCC2)nc2cc(NC(=O)COc3ccc(Cl)cc3)ccc21	Hsp70 act 8.7 | Hsp70 act DR inactive
O=C(Oc1ccccc1)c1cccc(COC(=O)c2cnccn2)c1	none (no result: bCat nuc transl) | Dynein confirm inactive
N#CC(c1ccccc1)N(CCCCl)C(=O)c1ccc(Br)cc1 (stereo not drawn)	none
CN(C)CC(C)(C)CNS(=O)(=O)c1ccc(Cl)s1	none
COc1ccc(NC(=O)/C(C#N)=C\c2ccc(N3CCOCC3)o2)cc1	none
Oc1ccc(C(=S)N2CCN(c3cccc(Cl)c3)CC2)cc1	none
CCOC(=O)/C(=C\c1cccnc1)C(=O)c1cc(C(C)=O)c(Nc2ccccc2)s1	Autophagy HCS active, Dynein cargo inh -5.7, Hsp70 act 17 | Hsp70 act DR inactive | Dynein confirm active
CCCC(=O)N1CCN(c2ccc(NC(=O)c3ccc([N+](=O)[O-])o3)cc2Cl)CC1	Autophagy HCS active, Dynein cargo inh -4.7, Hsp70 act 35 | Hsp70 act DR inactive | Dynein confirm active
Cc1nc(-c2ccccc2)nc2[nH]c(-c3ccccc3)cc(=O)c12	none (no result: bCat nuc transl)
CCSC1=C(C#N)C(c2ccc(C)s2)CC(=O)N1 (stereo not drawn)	none
O=[N+]([O-])c1ccccc1C1Nc2cccc3cccc(c23)N1	Hsp70 act 30 | Hsp70 act DR inactive
CC1=NOC(=O)/C1=C\c1ccc(-c2ccc(Cl)cc2Cl)o1	Hsp70 act 5.8 | Hsp70 act DR inactive
COc1cc(OC)nc(-n2ncc(Br)c(Br)c2=O)n1	Dynein cargo inh -3.5, Hsp70 act 30 (no result: bCat nuc transl) | Hsp70 act DR active | Dynein confirm active
Cc1nccc(-c2cccc(NC(=O)c3ccccc3Cl)c2)n1	none (no result: Autophagy HCS, MT stabilize HCS, Hsp70 act)
CCOC(=O)N1CCN(c2ncnc3c2[nH]c2ccc(OC)cc23)CC1	none
COC(=O)c1ccccc1NC(=O)CNc1cc(Cl)ccc1N1CCOCC1	none
Fc1ccc(N/N=C/c2ccc(N3CCOCC3)cc2)c(F)c1	none
O=C1/C(=C/c2ccncc2)CCC/C1=C\c1ccncc1	Autophagy HCS active, MT stabilize HCS 31, Dynein cargo inh -7, Hsp70 act 210 (no result: bCat nuc transl) | Hsp70 act DR active
Cc1c(/C=N/NC(=O)c2cccs2)c2ccccc2n1Cc1ccccc1Cl	none (no result: Autophagy HCS, MT stabilize HCS, Hsp70 act)
